Source: ChEMBL document CHEMBL1121657, “Effects of 1-arylpyrroles and naphthoflavones upon cytochrome P-450 dependent monooxygenase activities” (J Med Chem, 1981)
Values belong to the compound of their own block, whether it stands above or below them.

Columns and labels:
[1] = Compound was evaluated for inhibition constant, in liver microsomes from beta-naphthoflavone-exposed rats; design: species or system Rattus norvegicus, Microsome
[2] = species: Rattus norvegicus; experiment: Maximum rate constant for 7-ethoxycoumarin deethylation in rat liver microsomes 3-methylcholanthrene at concentration of 50 nM; conditions: Microsome
[3] = species: Rattus norvegicus; experiment: Michaelis-Menten constant for 7-ethoxycoumarin deethylation in rat liver microsomes exposed to 3-methylcholanthrene at concentration of 100 uM; conditions: Microsome
Procedure, shortened: (§1)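 Liver microsomes from male Sprague-Dawley rats given 3MC or βNF ip (50 mg/kg/day, corn oil, 3 days), harvested day 4. NADPH-regenerating system in 0.1 M Tris-HCl pH 7.4. Substrate 2.5-300 μM final. Inhibitor added from methanol stock. Reaction started with 0.375-0.56 mg microsomal protein, run 4 min at 37 °C, stopped with TCA. 7-Hydroxycoumarin fluorescence read at pH 10.3. At least four assays per substrate concentration. KM and Vmax by direct linear method, with distribution-free 95% confidence limits.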

[4] = species: Rattus norvegicus; experiment: Maximum rate constant for 7-ethoxycoumarin deethylation in rat liver microsomes 3-methylcholanthrene at concentration of 200 nM; conditions: Microsome
[5] = species: Rattus norvegicus; experiment: Compound was evaluated for alpha -rate constant, in liver microsomes from 3-methylcholanthrene-exposed rats; conditions: Microsome
Procedure, shortened: (§2)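 Rats (male Sprague-Dawley, 75-125 g) dosed ip with 3MC or βNF, 50 mg/kg in corn oil, on 3 successive days; liver microsomes isolated day 4. 7-Ethoxycoumarin deethylation (2.5-300 μM substrate) measured with inhibitor present; KM and Vmax by Eisenthal–Cornish-Bowden direct linear method. Ki from x-intercept of least-squares KM/Vmax vs [I]; αKi from x-intercept of 1/Vmax vs [I].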

[6] = species: Rattus norvegicus; experiment: Michaelis-Menten constant for 7-ethoxycoumarin deethylation in rat liver microsomes exposed to 3-methylcholanthrene at concentration of 50 nM; conditions: Microsome
[7] = species: Rattus norvegicus; experiment: Michaelis-Menten constant for 7-ethoxycoumarin deethylation in rat liver microsomes exposed to beta-naphthoflavone at 1000 nM; conditions: Microsome
[8] = species: Rattus norvegicus; experiment: Michaelis-Menten constant for 7-ethoxycoumarin deethylation in rat liver microsomes exposed to beta-naphthoflavone at 500 uM; conditions: Microsome
Procedure, shortened: (§3)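 Liver microsomes from young male Sprague-Dawley rats (75-125 g) given the inducer ip in corn oil at 50 mg/kg on 3 successive days, microsomes isolated on day 4. 7-Ethoxycoumarin (2.5 to 300 μM final) in 0.1 M Tris-HCl pH 7.4 with NADPH-regenerating system. Reaction started with microsomal protein (0.375-0.56 mg), run 4 min at 37 °C, stopped with TCA. 7-Hydroxycoumarin read fluorometrically at pH 10.3. Inhibitor added from methanol stock, ≥4 assays per condition. KM/Vmax obtained by the Eisenthal–Cornish-Bowden direct linear method with 95% distribution-free confidence limits.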

[9] = species: Rattus norvegicus; experiment: Maximum rate constant for 7-ethoxycoumarin deethylation in rat liver microsomes exposed to beta-naphthoflavone at concentration of 1500 uM; conditions: Microsome; procedure, shortened: as §1
[10] = species: Rattus norvegicus; experiment: Michaelis-Menten constant for 7-ethoxycoumarin deethylation in rat liver microsomes exposed to 3-methylcholanthrene at concentration of 200 uM; conditions: Microsome; procedure, shortened: as §1
[11] = species: Rattus norvegicus; experiment: Maximum rate constant for 7-ethoxycoumarin deethylation in rat liver microsomes exposed to beta-naphthoflavone at concentration of 1000 uM; conditions: Microsome; procedure, shortened: as §1
[12] = species: Rattus norvegicus; experiment: Maximum rate constant for 7-ethoxycoumarin deethylation in rat liver microsomes 3-methylcholanthrene at concentration of 100 nM; conditions: Microsome
[13] = Compound was evaluated for inhibition constant, in liver microsomes from 3-methylcholanthrene-exposed rats; design: species or system Rattus norvegicus, Microsome
[14] = species: Rattus norvegicus; experiment: Compound was evaluated for alpha -rate constant, in liver microsomes from beta-naphthoflavone-exposed rats; conditions: Microsome; procedure, shortened: as §2
[15] = species: Rattus norvegicus; experiment: Michaelis-Menten constant for 7-ethoxycoumarin deethylation in rat liver microsomes exposed to beta-naphthoflavone at 1500 nM; conditions: Microsome
[16] = species: Rattus norvegicus; experiment: Maximum rate constant for 7-ethoxycoumarin deethylation in rat liver microsomes exposed to beta-naphthoflavone at 500 uM; conditions: Microsome; procedure, shortened: as §1
[17] = species: Rattus norvegicus; experiment: Michaelis-Menten constant for 7-ethoxycoumarin deethylation in rat liver microsomes exposed to beta-naphthoflavone at 2.5 uM; conditions: Microsome; procedure, shortened: as §1
[18] = species: Rattus norvegicus; experiment: Maximum rate constant for 7-ethoxycoumarin deethylation in rat liver microsomes exposed to beta-naphthoflavone at 1 uM; conditions: Microsome; procedure, shortened: as §1
[19] = species: Rattus norvegicus; experiment: Michaelis-Menten constant for 7-ethoxycoumarin deethylation in rat liver microsomes exposed to beta-naphthoflavone at 5 uM; conditions: Microsome; procedure, shortened: as §1
[20] = species: Rattus norvegicus; experiment: Maximum rate constant for 7-ethoxycoumarin deethylation in rat liver microsomes exposed to beta-naphthoflavone at 2.5 uM; conditions: Microsome; procedure, shortened: as §1
[21] = species: Rattus norvegicus; experiment: Michaelis-Menten constant for 7-ethoxycoumarin deethylation in rat liver microsomes exposed to beta-naphthoflavone at 1 uM; conditions: Microsome; procedure, shortened: as §1
[22] = species: Rattus norvegicus; experiment: Maximum rate constant for 7-ethoxycoumarin deethylation in rat liver microsomes exposed to beta-naphthoflavone at 5 uM; conditions: Microsome; procedure, shortened: as §1
[23] = species: Rattus norvegicus; experiment: Michaelis-Menten constant for 7-ethoxycoumarin deethylation in rat liver microsomes exposed to beta-naphthoflavone at 50 uM; conditions: Microsome; procedure, shortened: as §3
[24] = species: Rattus norvegicus; experiment: Michaelis-Menten constant for 7-ethoxycoumarin deethylation in rat liver microsomes 3-methylcholanthrene at a concentration of 5 uM; conditions: Microsome; procedure, shortened: as §1
[25] = species: Rattus norvegicus; experiment: Maximum rate constant for 7-ethoxycoumarin deethylation in rat liver microsomes exposed to beta-naphthoflavone at 100 uM; conditions: Microsome; procedure, shortened: as §1
[26] = species: Rattus norvegicus; experiment: Compound was evaluated for alpha inhibition constant, in liver microsomes from beta-naphthoflavone-exposed rats; conditions: Microsome; procedure, shortened: as §2
[27] = species: Rattus norvegicus; experiment: Compound was evaluated for alpha inhibition constant, in liver microsomes from 3-methylcholanthrene-exposed rats; conditions: Microsome; procedure, shortened: as §2
[28] = species: Rattus norvegicus; experiment: Maximum rate constant for 7-ethoxycoumarin deethylation in rat liver microsomes exposed to 3-methylcholanthrene at 5 uM; conditions: Microsome; procedure, shortened: as §1
[29] = species: Rattus norvegicus; experiment: Michaelis-Menten constant for 7-ethoxycoumarin deethylation in rat liver microsomes exposed to beta-naphthoflavone at 100 uM; conditions: Microsome; procedure, shortened: as §1
[30] = species: Rattus norvegicus; experiment: Maximum rate constant for 7-ethoxycoumarin deethylation in rat liver microsomes exposed to 3-methylcholanthrene at 50 uM; conditions: Microsome; procedure, shortened: as §1
[31] = species: Rattus norvegicus; experiment: Michaelis-Menten constant for 7-ethoxycoumarin deethylation in rat liver microsomes exposed to beta-naphthoflavone at 200 uM; conditions: Microsome; procedure, shortened: as §1
[32] = species: Rattus norvegicus; experiment: Maximum rate constant for 7-ethoxycoumarin deethylation in rat liver microsomes exposed to beta-naphthoflavone at 200 uM; conditions: Microsome; procedure, shortened: as §1
[33] = species: Rattus norvegicus; experiment: Michaelis-Menten constant for 7-ethoxycoumarin deethylation in rat liver microsomes exposed to 3-methylcholanthrene at a concentration of 5 uM; conditions: Microsome; procedure, shortened: as §1
[34] = species: Rattus norvegicus; experiment: Michaelis-Menten constant for 7-ethoxycoumarin deethylation in rat liver microsomes exposed to 3-methylcholanthrene at concentration of 10 uM; conditions: Microsome; procedure, shortened: as §1
[35] = species: Rattus norvegicus; experiment: Michaelis-Menten constant for 7-ethoxycoumarin deethylation in rat liver microsomes exposed to beta-naphthoflavone at 10 uM […]; conditions: Microsome; procedure, shortened: as §1
[36] = species: Rattus norvegicus; experiment: Maximum rate constant for 7-ethoxycoumarin deethylation in rat liver microsomes exposed to beta-naphthoflavone at 150 uM; conditions: Microsome; procedure, shortened: as §1
[37] = species: Rattus norvegicus; experiment: Maximum rate constant for 7-ethoxycoumarin deethylation in rat liver microsomes exposed to beta-naphthoflavone at 50 uM; conditions: Microsome; procedure, shortened: as §1
[38] = species: Rattus norvegicus; experiment: Michaelis-Menten constant for 7-ethoxycoumarin deethylation in rat liver microsomes exposed to beta-naphthoflavone at 150 uM; conditions: Microsome; procedure, shortened: as §1

Ki [1]: 0.24 µM
Vmax (pM min-1 mg-1) [2]: 150
Km [3]: 16.7 µM
Vmax (pM min-1 mg-1) [4]: 88
Alpha Ki [5]: 0.21 µM
Km [6]: 19.2 µM
Km [7]: 66.3 µM
Km [8]: 36.9 µM
Vmax (pM min-1 mg-1) [9]: 1210
Km [10]: 31.5 µM
Vmax (pM min-1 mg-1) [11]: 1240
Vmax (pM min-1 mg-1) [12]: 114
Ki [13]: 0.049 µM
Alpha Ki [14]: 11 µM
Km [15]: 93.1 µM
Vmax (pM min-1 mg-1) [16]: 1300
SMILES: O=c1cc(-c2ccccc2)oc2cc3ccccc3cc12

Km [17]: 35.8 µM
Ki [1]: 0.3 µM
Vmax (pM min-1 mg-1) [18]: 734
Km [19]: 41.7 µM
Vmax (pM min-1 mg-1) [20]: 346
Km [21]: 22.1 µM
Vmax (pM min-1 mg-1) [22]: 227
Alpha Ki [14]: 1.4 µM
SMILES: CC(C)c1ccccc1-n1ccnc1

Ki [1]: 19 µM
Km [23]: 44.1 µM
Km [24]: 10.2 µM
Vmax (pM min-1 mg-1) [25]: 652
Alpha Ki [26]: 270 µM
Alpha Ki [27]: 60 µM
Vmax (pM min-1 mg-1) [28]: 141
Km [29]: 52.2 µM
Vmax (pM min-1 mg-1) [30]: 94
Km [31]: 91.3 µM
Vmax (pM min-1 mg-1) [32]: 493
Km [33]: 17.9 µM
Km [34]: 29.7 µM
Ki [13]: 11 µM
SMILES: CC(C)c1ccccc1-n1cccc1

Ki [1]: 27 µM
Km [23]: 28.4 µM
Vmax (pM min-1 mg-1) [25]: 760
Km [35]: 41.2 µM
Vmax (pM min-1 mg-1) [36]: 669
Alpha Ki [14]: 430 µM
Vmax (pM min-1 mg-1) [37]: 819
Km [38]: 64.3 µM
SMILES: c1ccc(-n2cccc2)cc1
